According to ChEMBL document CHEMBL4477241, “Structure-Activity Relationship Studies for Enhancer of Zeste Homologue 2 (EZH2) and Enhancer of Zeste Homologue 1 (EZH1) Inhibitors” (J Med Chem, 2016):

Columns and labels:
[1] = biological target: Histone-lysine N-methyltransferase EZH2 (Homo sapiens, UniProt O75530+Q15022+Q15910); assay: Inhibition of EZH2 histone methyltransferase activity of EZH2/EED/SUZ12 protein complex (unknown origin) using histone H3 peptide as substrate (21 to 44 residues) in presence of [3H]-S-adenosylmethionine after 2 hrs by scintillation proximity assay
In short: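 20 nM EZH2 trimeric complex with 2 μM 3H-SAM and 1 μM biotinylated H3(21–44) in 20 mM Tris-HCl pH 8, 5 mM DTT, 0.01% Triton X-100. Incubated 1 h at 23 °C, quenched with guanidine hydrochloride, then 2 h streptavidin flash-plate capture. Activity scaled between no-compound and no-enzyme counts.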

[2] = biological target: T1, Histone-lysine N-methyltransferase EZH1 (Homo sapiens, UniProt Q92800); assay: Inhibition of EZH1 histone methyltransferase activity of EZH1/EED/SUZ12/RBBP4/AEBP2 protein complex (unknown origin) using histone H3 peptide as substrate (21 to 44 residues) in presence of [3H]-S-adenosylmethionine after 2 hrs by scintillation proximity assay
T1 sequence (Q92800 whole entry): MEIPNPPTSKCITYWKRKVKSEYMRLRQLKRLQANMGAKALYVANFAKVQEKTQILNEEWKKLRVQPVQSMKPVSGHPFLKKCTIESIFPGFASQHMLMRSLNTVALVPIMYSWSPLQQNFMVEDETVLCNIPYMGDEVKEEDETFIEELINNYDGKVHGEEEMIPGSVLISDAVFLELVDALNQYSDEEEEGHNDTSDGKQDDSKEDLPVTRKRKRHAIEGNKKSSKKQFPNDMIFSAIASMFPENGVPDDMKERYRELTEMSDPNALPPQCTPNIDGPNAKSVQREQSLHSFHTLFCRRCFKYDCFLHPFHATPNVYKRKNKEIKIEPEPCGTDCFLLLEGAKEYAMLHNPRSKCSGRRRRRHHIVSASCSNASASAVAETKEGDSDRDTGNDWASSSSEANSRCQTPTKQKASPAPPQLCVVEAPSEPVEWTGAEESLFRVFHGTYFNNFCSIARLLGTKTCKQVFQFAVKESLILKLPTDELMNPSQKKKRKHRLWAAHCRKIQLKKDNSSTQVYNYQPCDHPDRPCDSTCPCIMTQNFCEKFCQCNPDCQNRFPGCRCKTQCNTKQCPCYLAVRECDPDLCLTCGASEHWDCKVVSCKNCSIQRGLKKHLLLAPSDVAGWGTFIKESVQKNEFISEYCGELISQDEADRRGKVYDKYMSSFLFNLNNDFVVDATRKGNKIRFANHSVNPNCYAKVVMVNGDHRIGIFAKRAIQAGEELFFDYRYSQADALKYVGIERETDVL
In short: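 10 nM EZH1 pentameric complex with 4 μM 3H-SAM and 1 μM biotinylated H3(21–44) in 20 mM Tris-HCl pH 8, 5 mM DTT, 0.01% Triton X-100. Reaction run 1 h at 23 °C, stopped with guanidine hydrochloride, then captured 2 h on a streptavidin flash plate. Counts normalized to no-compound (100%) and no-enzyme (0%) controls.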

Histone-lysine N-methyltransferase EZH2, sequence (Q15910 whole entry, the tested form may be a part, one chain of several): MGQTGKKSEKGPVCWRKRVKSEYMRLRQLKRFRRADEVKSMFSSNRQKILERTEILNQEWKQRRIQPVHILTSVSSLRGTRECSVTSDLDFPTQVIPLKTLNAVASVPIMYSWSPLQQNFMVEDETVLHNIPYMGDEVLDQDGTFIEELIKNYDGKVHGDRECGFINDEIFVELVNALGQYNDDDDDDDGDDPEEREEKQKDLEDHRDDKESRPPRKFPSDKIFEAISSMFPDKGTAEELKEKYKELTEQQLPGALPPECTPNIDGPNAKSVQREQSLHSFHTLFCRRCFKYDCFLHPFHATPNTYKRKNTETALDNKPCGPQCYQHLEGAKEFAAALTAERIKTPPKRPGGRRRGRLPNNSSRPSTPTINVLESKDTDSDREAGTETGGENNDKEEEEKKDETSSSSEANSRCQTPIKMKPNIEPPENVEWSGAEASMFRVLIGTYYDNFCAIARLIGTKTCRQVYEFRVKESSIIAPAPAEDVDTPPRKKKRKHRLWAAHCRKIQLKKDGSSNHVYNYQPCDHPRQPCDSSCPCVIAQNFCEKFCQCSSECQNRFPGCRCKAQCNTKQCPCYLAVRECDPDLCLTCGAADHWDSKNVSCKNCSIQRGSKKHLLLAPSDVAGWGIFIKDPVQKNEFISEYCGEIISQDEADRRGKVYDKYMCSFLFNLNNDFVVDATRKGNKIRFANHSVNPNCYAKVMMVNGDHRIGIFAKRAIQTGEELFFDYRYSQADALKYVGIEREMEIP

Row | IC50 [1] [nM] | IC50 [2] [nM] | SMILES
1 | 42 | > 2500 | CCCc1cc(C)[nH]c(=O)c1CNC(=O)c1cc(N2CCCNCC2)cc2c1cnn2C(C)C
2 | 26 | > 1250 | CCCc1cc(C)[nH]c(=O)c1CNC(=O)c1cc(NC2CCNCC2)cc2c1cnn2C(C)C
3 | 12 | 810 | CCc1cc(C)[nH]c(=O)c1CNC(=O)c1cc(-c2ccc(N3CCN(C(C)C)CC3)nc2)cc2c1cnn2C(C)C
4 | < 10 | 160 | CCCCc1cc(C)[nH]c(=O)c1CNC(=O)c1cc(-c2ccc(N3CCN(C(C)C)CC3)nc2)cc2c1cnn2C(C)C
5 | 11 | 613 | CCCc1cc(C)[nH]c(=O)c1CNC(=O)c1cc(C2CCNCC2)cc2c1cnn2C(C)C
6 | 17 | 880 | CCCc1cc(C)[nH]c(=O)c1CNC(=O)c1cc(N2CCNCC2)cc2c1cnn2C(C)C
7 | 35 | > 5000 | CCCc1cc(C)[nH]c(=O)c1CNC(=O)c1cc(Br)cc2c1cnn2C(C)C
